Published values from different studies.
Compare with care: the assays were run in different laboratories.
Target: Death-associated protein kinase 2 (DAPK2, Homo sapiens, UniProt Q9UIK4)

Cc1cc(-n2nc(Cc3cc(F)cc(C(F)(F)F)c3)nc2C)ccc1C(N)=O — remaining binding (cell-free assay; competition with immobilised ligand; 1 µM): 95%
O=C(Nc1c[nH]nc1C(=O)NC1CCNCC1)c1cc(F)cc(F)c1 — remaining binding (binding; competition with immobilised ligand; 1 µM): 100%
CN(c1ccnc(CNc2nc(Nc3ccc4c(c3)CC(=O)N4)ncc2C(F)(F)F)n1)S(C)(=O)=O — remaining binding (cell-free assay; competition with immobilised ligand; 1 µM): 58%
CNC(=O)[C@@H]1CC[C@@H](n2c(-c3ccc4cnccc4c3)nc3ccc(C(=O)NCc4cccc(C(N)=O)c4)cc32)C1 — remaining binding (binding; competition with immobilised ligand; 1 µM): 100%
COc1cccc(CNC(=O)c2nc3scc(COCc4ccc(C(=O)O)cc4)c3c(=O)[nH]2)c1 — remaining binding (cell-free assay; competition with immobilised ligand; 1 µM): 83.1%
CN(CCCC(F)(F)F)c1nccc(-c2cnn3ncccc23)n1 — remaining binding (binding; 1 µM): 97%
N#CC1(c2ccccn2)CCN(Cc2cc(C(=O)N3CCCC3)c(=O)n3ccccc23)CC1 — remaining binding (cell-free assay; competition with immobilised ligand; 1 µM): 94%
Cc1cnc(Nc2ccc(C(=O)N3CCC(N4CCCC4)CC3)cc2)nc1-c1cc2ccccc2s1 — remaining binding (binding; competition with immobilised ligand; 1 µM): 8.9%
COc1ccnn2ncc(-c3ccnc(N(C)C)n3)c12 — remaining binding (binding; 1 µM): 91%
O=C(c1ccc(Nc2nccc(-c3cc4ccccc4s3)n2)cc1)N1CCC(N2CCCC2)CC1 — remaining binding (binding; competition with immobilised ligand; 1 µM): 19%
CC1CCCN1c1nccc(-c2cnn3ncccc23)n1 (stereo not shown) — remaining binding (binding; 1 µM): 86%
COc1ncc2cc3ccccc3nc2c1C#N — remaining binding (cell-free assay; competition with immobilised ligand; 5 µM): 97%
CCS(=O)(=O)c1cc2cc(C[C@](O)(CC(C)(C)c3ccc(F)cc3C(N)=O)C(F)(F)F)[nH]c2cn1 — remaining binding (cell-free assay; competition with immobilised ligand; 1 µM): 90%
CN(C)c1nccc(-c2cnc3ncccn23)n1 — remaining binding (binding; 1 µM): 89%
C=CC(=O)N1CCC(C(=O)NCC(=O)N2CCN(c3nc(-c4cnc(N)nc4C(F)F)nc(N4CCOCC4)n3)CC2)CC1 — remaining binding (binding; competition with immobilised ligand; 1 µM): 95%
COc1cnc(Nc2cccc(S(N)(=O)=O)c2)nc1N1CCN(c2ccccc2)CC1 — remaining binding (binding; competition with immobilised ligand; 1 µM): 78%
C[C@@H]1CCN(c2nccc(-c3cnn4ncccc34)n2)C1 — remaining binding (binding; 1 µM): 85%
C[C@H](NC(=O)c1cnc2n1[C@](C)(Cc1ccc(C#N)cc1)C(=O)N2c1cc(Cl)c(F)c(Cl)c1)C(=O)NC1(c2ccccn2)CC1 — remaining binding (cell-free assay; competition with immobilised ligand; 1 µM): 100%
F[C@@H]1CCN(c2nccc(-c3cnn4ncccc34)n2)C1 — remaining binding (binding; 1 µM): 100%
O=C(NCCCN1CCOCC1)c1ccc(Nc2nccc(-c3cc4ccccc4s3)n2)cc1 — remaining binding (binding; competition with immobilised ligand; 1 µM): 18%
Cc1noc([C@H]2C[C@@H](c3ccc(C(F)(F)F)cc3)CN(C(=O)N3CCS(=O)(=O)C3)C2)n1 — remaining binding (cell-free assay; competition with immobilised ligand; 1 µM): 100%
c1cnn2ncc(-c3ccnc(N4CCC45COC5)n3)c2c1 — remaining binding (binding; 1 µM): 70%
